Test [1] addresses Macrophage colony-stimulating factor 1 receptor (Homo sapiens) (UniProt P07333). Nature of the test: Inhibition of TEL-fused partial length human CSF1R expressed in mouse BA/F3 cells after 72 hrs by cell titer-glo assay. The test is classed as cell-based. Summed up: (§1)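 Cells seeded at 3000 per well and exposed to serial compound dilutions for 72 h. Viability read by CellTiter-Glo luminescence and normalised to DMSO controls; mean of three independent measurements. BaF3 lines kept IL-3-free in RPMI 1640/10% FBS after retroviral transduction and puromycin selection. GIST lines grown in DMEM/10% FBS.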
Background: In ATP-based viability assays light output follows the ATP content of the culture.

Test [2] has as its system BaF3. Nature of the test: Induction of apoptosis in mouse BA/F3 cells harboring TEL-fused cKIT T670I mutant allografted in nu/nu mouse at 25 to 100 mg/kg, ip administered daily for 10 days by TUNEL staining based microscopic analysis. It is filed as functional, organism-based. In a few lines:
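Tumour sections from the daily-IP, 10-day BaF3-TEL-cKIT-T670I xenograft study were deparaffinised and digested with proteinase K for 15 min at RT. Peroxidase blocked in 3% H2O2/methanol. TdT reaction 1 h at 37 °C, converter-POD 30 min at 37 °C, DAB ~8 min, haematoxylin counterstain.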

In test [3] the target is T1, Mast/stem cell growth factor receptor Kit (Homo sapiens, UniProt P10721). In words: Inhibition of wild type cKIT in human GIST-T1 cells assessed as downregulation of ERK phosphorylation at T202//204 after 1 hr by Western blot analysis. It is filed as cell-based. In a few lines: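 GIST-T1 cells in DMEM with 10% FBS were exposed to serially diluted compound for 1 h, then lysed. Lysates were analysed by western blot with phospho-specific antibodies against AKT (Ser473), ERK1/2 (Thr202/Tyr204) and S6 ribosomal protein (Ser235/236), each alongside its total protein.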
T1 sequence (P10721 whole entry): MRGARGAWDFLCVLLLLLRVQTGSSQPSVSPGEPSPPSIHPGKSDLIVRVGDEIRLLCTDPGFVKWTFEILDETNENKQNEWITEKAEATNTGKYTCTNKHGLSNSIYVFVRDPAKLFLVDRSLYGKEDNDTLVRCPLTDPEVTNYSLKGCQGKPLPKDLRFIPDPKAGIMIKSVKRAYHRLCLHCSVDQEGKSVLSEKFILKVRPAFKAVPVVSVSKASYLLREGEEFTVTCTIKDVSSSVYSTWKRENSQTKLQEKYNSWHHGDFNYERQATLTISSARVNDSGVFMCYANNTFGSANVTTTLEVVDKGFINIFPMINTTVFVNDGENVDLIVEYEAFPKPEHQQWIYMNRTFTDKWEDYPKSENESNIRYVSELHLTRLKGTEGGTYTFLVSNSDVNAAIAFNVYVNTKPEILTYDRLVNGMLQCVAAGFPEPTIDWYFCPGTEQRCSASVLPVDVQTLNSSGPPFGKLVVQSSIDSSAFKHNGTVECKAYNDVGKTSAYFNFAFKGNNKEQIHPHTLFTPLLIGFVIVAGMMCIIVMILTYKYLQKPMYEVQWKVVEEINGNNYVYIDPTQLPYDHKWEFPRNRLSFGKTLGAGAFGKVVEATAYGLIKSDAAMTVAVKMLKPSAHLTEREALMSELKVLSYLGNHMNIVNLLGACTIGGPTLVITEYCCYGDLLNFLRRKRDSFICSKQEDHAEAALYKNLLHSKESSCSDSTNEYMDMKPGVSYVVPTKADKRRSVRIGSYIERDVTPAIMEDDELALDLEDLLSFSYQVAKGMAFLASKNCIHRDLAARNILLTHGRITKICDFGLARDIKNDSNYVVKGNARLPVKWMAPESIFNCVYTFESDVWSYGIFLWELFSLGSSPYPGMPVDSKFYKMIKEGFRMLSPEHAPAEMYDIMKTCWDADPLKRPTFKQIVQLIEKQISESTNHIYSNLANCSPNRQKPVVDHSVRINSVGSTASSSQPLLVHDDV
A general note: In western blotting, separated proteins are transferred to a membrane and probed.

Test [4] concerns the target Proto-oncogene tyrosine-protein kinase receptor Ret (Homo sapiens) (UniProt P07949). Nature of the test: Inhibition of TEL-fused partial length human RET expressed in mouse BA/F3 cells after 72 hrs by cell titer-glo assay. The test is classed as cell-based. In a few lines:
as §1

In test [5] the test system is GISTT1. In words: Induction of apoptosis in human GISTT1 cells assessed as increase in cleaved PARP levels after 24 hrs by Western blot analysis. It is filed as functional, cell-based. Summed up:
(§2)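 GIST-T1 or GIST-5R cells in DMEM with 10% FBS were exposed to serially diluted compound for 24 h. Apoptosis was assessed by western blot with PARP and GAPDH antibodies.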

Test [6] relates to GISTT1. Nature of the test: Induction of apoptosis in human GISTT1 cells assessed as increase in cleaved PARP levels after at 30 nM 24 hrs by Western blot analysis. It is filed as functional, cell-based. In a few lines:
as §2

Test [7] deals with Mast/stem cell growth factor receptor Kit (Homo sapiens), P10721 [T670I]. Nature of the test: Inhibition of partial length human cKIT T670I mutant expressed in bacterial expression system assessed as activity remaining at 1 uM by kinome scan assay.
Chain of Mast/stem cell growth factor receptor Kit (Homo sapiens), P10721 [T670I] (P10721 whole entry T670I, the tested form may be a part): as the sequence (P10721 whole entry) above, with T670I counted along it
Test [8] deals with T1, Mast/stem cell growth factor receptor Kit. Nature of the test: Ratio of sunitinib IC50 to compound IC50 for TEL-fused cKIT (unknown origin) expressed in mouse BA/F3 cells. The test is classed as cell-based.
Test [9] relates to Mast/stem cell growth factor receptor Kit (Homo sapiens), P10721 [V559D,T670I]. Nature of the test: Inhibition of TEL-fused cKIT T670I/V559D double mutant (unknown origin) expressed in mouse BA/F3 cells assessed as cell growth inhibition after 72 hrs by cell titer-glo assay. It is filed as cell-based. In a few lines:
as §1

The target in test [10] is T1, Mast/stem cell growth factor receptor Kit. In words: Inhibition of partial length human cKIT expressed in bacterial expression system assessed as activity remaining at 1 uM by kinome scan assay.
Test [11] has the same target. Nature of the test: Ratio of Imatinib IC50 to compound IC50 for wild type cKIT in human GIST-T1 cells. It is filed as cell-based.
Test [12] has the same target. In words: Inhibition of wild type cKIT autophosphorylation at Y703 in human GIST-T1 cells at 100 nM after 1 hr by Western blot analysis. The test is classed as cell-based. In a few lines:
(§3)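 GIST-T1 or GIST-5R cells in DMEM with 10% FBS were treated with serially diluted compound for 1 h. Cells were then lysed and analysed by western blotting.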

In test [13] the test system is Mast/stem cell growth factor receptor Kit (Homo sapiens), P10721 [N822K]. In words: Inhibition of TEL-fused cKIT N822K mutant (unknown origin) expressed in mouse BA/F3 cells assessed as cell growth inhibition after 72 hrs by cell titer-glo assay. It is filed as cell-based. Summed up:
as §1

In test [14] the target is Macrophage colony-stimulating factor 1 receptor (Homo sapiens) (UniProt P07333). In words: Inhibition of partial length human CSF1R expressed in bacterial expression system assessed as activity remaining at 1 uM by kinome scan assay.
Chain of Macrophage colony-stimulating factor 1 receptor (Homo sapiens) (P07333 whole entry, the tested form may be a part): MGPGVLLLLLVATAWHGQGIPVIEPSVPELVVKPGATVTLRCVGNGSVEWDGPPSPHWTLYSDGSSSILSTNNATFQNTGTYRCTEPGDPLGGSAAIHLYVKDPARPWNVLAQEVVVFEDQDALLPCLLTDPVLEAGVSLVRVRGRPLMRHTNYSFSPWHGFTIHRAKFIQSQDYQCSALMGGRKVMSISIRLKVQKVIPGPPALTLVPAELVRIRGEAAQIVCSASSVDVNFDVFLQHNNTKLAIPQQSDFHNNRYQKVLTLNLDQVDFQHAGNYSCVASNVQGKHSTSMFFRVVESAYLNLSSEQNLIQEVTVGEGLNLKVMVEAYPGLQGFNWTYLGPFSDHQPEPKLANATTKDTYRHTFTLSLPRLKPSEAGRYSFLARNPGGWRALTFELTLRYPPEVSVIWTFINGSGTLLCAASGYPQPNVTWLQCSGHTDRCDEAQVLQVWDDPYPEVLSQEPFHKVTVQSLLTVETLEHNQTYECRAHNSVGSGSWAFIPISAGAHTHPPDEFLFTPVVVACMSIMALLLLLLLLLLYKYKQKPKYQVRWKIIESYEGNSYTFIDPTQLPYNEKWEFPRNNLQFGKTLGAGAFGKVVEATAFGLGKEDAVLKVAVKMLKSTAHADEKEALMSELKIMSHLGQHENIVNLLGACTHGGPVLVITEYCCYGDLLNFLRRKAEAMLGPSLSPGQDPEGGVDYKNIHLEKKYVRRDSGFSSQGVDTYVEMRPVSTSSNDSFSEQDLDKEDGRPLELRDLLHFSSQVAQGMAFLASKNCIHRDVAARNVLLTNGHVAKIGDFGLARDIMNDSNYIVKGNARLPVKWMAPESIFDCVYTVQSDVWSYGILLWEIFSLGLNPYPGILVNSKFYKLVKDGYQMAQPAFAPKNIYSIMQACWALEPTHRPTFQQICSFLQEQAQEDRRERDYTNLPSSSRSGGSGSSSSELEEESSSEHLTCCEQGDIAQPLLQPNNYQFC
For test [15], the target named is Platelet-derived growth factor receptor beta (Homo sapiens) (UniProt P09619). Nature of the test: Inhibition of partial length human PDGFRbeta expressed in bacterial expression system assessed as activity remaining at 1 uM by kinome scan assay.
Chain of Platelet-derived growth factor receptor beta (Homo sapiens) (P09619 whole entry, the tested form may be a part): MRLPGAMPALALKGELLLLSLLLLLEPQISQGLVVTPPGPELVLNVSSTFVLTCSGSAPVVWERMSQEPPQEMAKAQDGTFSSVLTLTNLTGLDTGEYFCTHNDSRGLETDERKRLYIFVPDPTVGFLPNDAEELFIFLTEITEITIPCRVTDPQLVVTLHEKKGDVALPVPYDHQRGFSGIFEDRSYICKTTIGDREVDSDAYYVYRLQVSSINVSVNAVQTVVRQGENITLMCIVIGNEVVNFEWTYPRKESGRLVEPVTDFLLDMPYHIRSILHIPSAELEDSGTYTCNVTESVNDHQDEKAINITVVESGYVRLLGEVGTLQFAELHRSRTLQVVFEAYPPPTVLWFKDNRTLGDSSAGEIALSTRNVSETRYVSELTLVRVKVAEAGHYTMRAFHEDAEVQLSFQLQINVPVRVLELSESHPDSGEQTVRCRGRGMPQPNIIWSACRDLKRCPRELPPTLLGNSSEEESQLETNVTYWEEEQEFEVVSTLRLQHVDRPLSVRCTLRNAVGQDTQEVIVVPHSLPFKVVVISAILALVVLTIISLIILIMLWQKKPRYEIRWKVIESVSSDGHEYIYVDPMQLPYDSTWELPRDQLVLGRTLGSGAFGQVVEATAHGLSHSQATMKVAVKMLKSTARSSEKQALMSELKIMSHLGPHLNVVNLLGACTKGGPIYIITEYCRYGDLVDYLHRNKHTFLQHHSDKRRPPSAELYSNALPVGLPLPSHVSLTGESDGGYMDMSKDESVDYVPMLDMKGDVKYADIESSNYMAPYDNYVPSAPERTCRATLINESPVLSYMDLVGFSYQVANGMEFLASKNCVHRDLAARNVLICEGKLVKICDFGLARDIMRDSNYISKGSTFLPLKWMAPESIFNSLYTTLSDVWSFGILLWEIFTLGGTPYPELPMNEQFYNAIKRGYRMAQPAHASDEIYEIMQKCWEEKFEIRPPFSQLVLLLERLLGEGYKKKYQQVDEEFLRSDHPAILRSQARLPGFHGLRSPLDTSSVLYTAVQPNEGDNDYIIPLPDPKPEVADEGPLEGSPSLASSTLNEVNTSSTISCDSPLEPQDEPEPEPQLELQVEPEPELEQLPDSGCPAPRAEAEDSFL
Test [16] has as its system BaF3. In words: Antiproliferative against mouse BA/F3 cells harboring TEL-fused cKIT T670I mutant allografted in nu/nu mouse assessed as tumor growth inhibition at 25 to 100 mg/kg, ip administered daily for 10 days by Ki-67 staining based microscopic analysis. The test is classed as functional, organism-based. In a few lines:
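Tumours from BaF3-TEL-cKIT-T670I subcutaneous xenografts in nu/nu mice after 10 days of daily IP dosing (25–100 mg/kg/d). Sections underwent citrate pH 6.0 microwave antigen retrieval and casein block, then anti-Ki-67 mouse mAb 1:50 overnight at 4 °C. Detection with DAB and haematoxylin counterstain.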

For test [17], the target named is T1, Mast/stem cell growth factor receptor Kit. In words: Inhibition of His-tagged cKIT (unknown origin) expressed in Sf9 cells using Poly(4:1 Glu, Tyr) peptide as substrate after 1 hr by ADP-glo kinase assay. For orientation: In ADP-Glo the light output rises with the ADP produced.
Test [18] is filed under the species Homo sapiens. Nature of the test: Inhibition of TEL-fused cKIT L567P mutant (unknown origin) expressed in mouse BA/F3 cells assessed as cell growth inhibition after 72 hrs by cell titer-glo assay. It is filed as cell-based. In a few lines:
as §1

In test [19] the test system is BaF3. Nature of the test: Antitumor activity against TEL-fused cKIT T670I mutant expressing mouse BA/F3 cells allografted in nu/nu mouse assessed as tumor growth inhibition at 100 mg/kg/day, ip administered daily for 10 days. The test is classed as functional. The following applies: 240 h, read-out: TGI. Summed up:
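Female nu/nu mice, 5 weeks old at purchase, given 1 million BaF3-TEL-cKIT-T670I cells in PBS/Matrigel 1:1 subcutaneously on the right flank. At tumour volume 200–400 mm3, randomised into groups of 7 and dosed IP daily for 10 days (25, 50, 100 mg/kg/d or vehicle: 0.5% methylcellulose/0.4% Tween80 in water). Tumour volume (W2×L/2) and body weight recorded daily.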

Test [20] addresses Mast/stem cell growth factor receptor Kit (Homo sapiens, UniProt P10721, T670I). Nature of the test: Inhibition of cKIT T670I mutant autophosphorylation at Y719 in human GIST-5R cells at 0.1 to 3 uM after 1 hr by Western blot analysis. It is filed as cell-based. In a few lines: as §3
Test [21] has as its target T1, Mast/stem cell growth factor receptor Kit. Nature of the test: Ratio of imatinib IC50 to compound IC50 for TEL-fused cKIT (unknown origin) expressed in mouse BA/F3 cells. It is filed as cell-based.
The species named for test [22] is Homo sapiens. Nature of the test: Induction of apoptosis in human GIST5R cells assessed as increase in cleaved PARP levels after at 30 nM 24 hrs by Western blot analysis. It is filed as functional, cell-based. Summed up:
as §2

Test [23] is filed under the species Homo sapiens. In words: Induction of apoptosis in human GIST5R cells assessed as increase in cleaved PARP levels after 24 hrs by Western blot analysis. It is filed as functional, cell-based. In a few lines: as §2

Calls of active or inactive are those of the source. No cut-off for these calls is given here. Bounds are passed on as bounds.

As usually defined, the GI50 is the concentration that inhibits growth by half. In general, EC50 refers to the concentration that produces a half-maximal response. A word on the IC50: it is the concentration needed to halve the response being measured. A higher IC50 goes with a need for much substance.

Chain of Mast/stem cell growth factor receptor Kit (Homo sapiens), P10721 [N822K] (P10721 whole entry N822K, the tested form may be a part): as the sequence (P10721 whole entry) above, with N822K counted along it
Chain of Mast/stem cell growth factor receptor Kit (Homo sapiens, UniProt P10721, T670I) (P10721 26-976 T670I limits assumed): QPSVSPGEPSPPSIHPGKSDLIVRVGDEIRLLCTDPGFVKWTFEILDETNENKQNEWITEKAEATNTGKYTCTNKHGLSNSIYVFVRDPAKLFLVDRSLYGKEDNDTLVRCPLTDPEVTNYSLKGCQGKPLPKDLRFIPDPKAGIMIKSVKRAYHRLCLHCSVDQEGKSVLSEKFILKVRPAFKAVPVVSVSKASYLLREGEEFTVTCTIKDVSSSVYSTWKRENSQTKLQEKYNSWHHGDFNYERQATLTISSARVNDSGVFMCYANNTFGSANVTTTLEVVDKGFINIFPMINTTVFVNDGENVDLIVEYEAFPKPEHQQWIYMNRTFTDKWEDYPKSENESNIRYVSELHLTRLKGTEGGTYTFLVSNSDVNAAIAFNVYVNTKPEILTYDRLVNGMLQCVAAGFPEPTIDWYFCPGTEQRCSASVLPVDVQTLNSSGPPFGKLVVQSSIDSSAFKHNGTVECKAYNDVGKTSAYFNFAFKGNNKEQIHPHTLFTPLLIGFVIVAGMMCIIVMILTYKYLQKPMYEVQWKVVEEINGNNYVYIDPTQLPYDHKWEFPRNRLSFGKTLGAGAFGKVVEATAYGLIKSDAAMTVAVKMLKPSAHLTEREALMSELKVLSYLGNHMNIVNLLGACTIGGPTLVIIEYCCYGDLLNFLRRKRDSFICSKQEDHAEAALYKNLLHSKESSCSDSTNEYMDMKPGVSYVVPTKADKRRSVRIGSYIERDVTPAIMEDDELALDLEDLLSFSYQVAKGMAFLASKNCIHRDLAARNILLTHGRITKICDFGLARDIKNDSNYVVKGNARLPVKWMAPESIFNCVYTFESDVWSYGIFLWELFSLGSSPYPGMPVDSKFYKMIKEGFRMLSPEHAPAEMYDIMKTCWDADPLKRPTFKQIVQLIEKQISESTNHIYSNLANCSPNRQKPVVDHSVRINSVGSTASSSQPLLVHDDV
Chain of Mast/stem cell growth factor receptor Kit (Homo sapiens), P10721 [V559D,T670I] (P10721 whole entry V559D/T670I, the tested form may be a part): as the sequence (P10721 whole entry) above, with V559D, T670I counted along it

As to `CCC(=O)NCC1CCN(c2ccc(NC(=O)Nc3cccc(Oc4ccnc5cc(OC)c(OC)cc45)c3)cc2C(F)(F)F)CC1`, the GI50 in test [1] worked out at 110 nM; in test [4] it was 120 nM; in test [9], 73 nM; in [13], 40 nM; in [18], 23 nM. In addition, the outcome in test [2], in test [6] and in test [22] was Active. For the same molecule, the EC50 in test [3] and in [20] was under 100 nM in each case. For the same molecule, the Activity result in test [5] was “Dose-dependent effect”; in test [7], under 1%; in [10] it was under 1%; in test [14] it was 0.05%; in test [15], 0%; in test [23], “Dose-dependent effect”. In addition, the results for the Ratio IC50 in [8], in test [11] and in [21] were 2, 7 and 10, respectively. Besides, the inhibition result in [12] is “Active”. The TGI entry in [16] is “Active”. In addition, the midpoint of inhibition in [17], the IC50, lay at 33 nM. For the same molecule, in [19], the inhibition in vivo at 100 mg/kg/day is 47.7%.

For the origin of these results see ChEMBL document CHEMBL4428071 (J Med Chem, 2016).
